ChEMBL document CHEMBL1149157, “Synthesis and structure-activity relationship of novel antitumoral platinum xanthate complexes” (J Med Chem, 2004)

Key:
Assay type in all cases: functional, cell-based, Homo sapiens
[1] = test system: Calu-6; assay: Cytotoxic activity was determined in vitro in Calu-6 cell line culture at pH 7.4
How it was run: (§1)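 Plated at 2×10^6 cells/plate. After one day, medium was replaced with pH 7.4 medium (2.2 g NaHCO3/L) and equilibrated under 5% CO2. Cells got 2 h at 37°C, in quadruplicate, of a 1:2 series 50–0.8 µg/mL (acetone ≤5%), then drug-free pH 7.4 medium for 24–96 h until controls were confluent. Fixed with 3% formaldehyde, stained with 1% crystal violet, A550. IC50 from dose–response curves; mean of four assays ± SD.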

[2] = test system: Calu-6; assay: Cytotoxic activity was determined in vitro in Calu-6 cell line culture at pH 6.8
How it was run: (§2)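 Seeded at 2×10^6 cells/plate. Next day, switched to pH 6.8 medium (1.3 g NaHCO3/L, serum acidified with 1 N HCl) and equilibrated in 5% CO2. Exposed for 2 h at 37°C in quadruplicate to 50–0.8 µg/mL (1:2 series; acetone ≤5%), then given drug-free pH 7.4 medium until controls were confluent. Read by formaldehyde fixation and crystal violet at 550 nm. IC50 from dose–response curves, mean of four assays ± SD.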

[3] = test system: KB; assay: Cytotoxic activity was determined in vitro in KB cell line culture at pH 7.4
How it was run: (§3)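 Using pH 7.4 medium (2.2 g NaHCO3/L) on cells plated a day earlier at 2×10^6/plate, with equilibration in 5% CO2. Compounds were applied for 2 h at 37°C in quadruplicate at 50–0.8 µg/mL (1:2; acetone ≤5%), followed by drug-free pH 7.4 medium until controls were confluent. Fixed and stained with crystal violet, dye eluted with ethanol/1% acetic acid, read at 550 nm. IC50 from curves, mean of four ± SD.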

[4] = test system: KB; assay: Cytotoxic activity was determined in vitro in KB cell line culture at pH 6.8
How it was run: (§4)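 Cells at 2×10^6/plate were moved the next day into pH 6.8 medium (1.3 g NaHCO3/L; serum given 1 N HCl; 30 min 5% CO2). Treated 2 h at 37°C, quadruplicate, 50–0.8 µg/mL in 1:2 steps (acetone ≤5%), then grown in drug-free pH 7.4 medium to control confluence. Crystal violet stain eluted with ethanol/1% acetic acid before A550. IC50 from curves, mean of four assays ± SD.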

[5] = test system: LXF-289 cell line; assay: Cytotoxic activity was determined in vitro in LXF-289 cell line culture at pH 6.8; how it was run: as §2
[6] = test system: LXF-289 cell line; assay: Cytotoxic activity was determined in vitro in LXF-289 cell line culture at pH 7.4; how it was run: as §1
[7] = test system: MCF7; assay: Cytotoxic activity was determined in vitro in MCF-7 cell line culture at pH 6.8; how it was run: as §4
[8] = test system: SK-OV-3; assay: Cytotoxic activity was determined in vitro in SK-OV-3 cell line culture at pH 6.8
How it was run: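 SK-OV-3 seeded at 1×10^6 cells/plate. Next day, placed in pH 6.8 medium (1.3 g NaHCO3/L, HCl-treated serum, 5% CO2). Given 2 h at 37°C, in quadruplicate, of 50–0.8 µg/mL (1:2; acetone ≤5%), then drug-free pH 7.4 medium until controls were confluent. Formaldehyde-fixed and crystal violet-stained, A550. IC50 from dose–response curves, mean of four assays ± SD.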

[9] = test system: SK-MEL-25; assay: Cytotoxic activity was determined in vitro in SK-MEL-25 cell line culture at pH 6.8; how it was run: as §2
[10] = test system: SK-MEL-25; assay: Cytotoxic activity was determined in vitro in SK-MEL-25 cell line culture at pH 7.4; how it was run: as §1
[11] = test system: MCF7; assay: Cytotoxic activity was determined in vitro in MCF-7 cell line culture at pH 7.4; how it was run: as §3
[12] = test system: SK-OV-3; assay: Cytotoxic activity was determined in vitro in SK-OV-3 cell line culture at pH 7.4
How it was run: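 With 1×10^6 cells/plate seeded, medium was changed the next day to pH 7.4 (2.2 g NaHCO3/L) under 5% CO2. Cells were exposed 2 h at 37°C in quadruplicate to a 1:2 series of 50–0.8 µg/mL (acetone ≤5%), then given drug-free pH 7.4 medium until controls were confluent. Crystal violet read at 550 nm after formaldehyde fixation. IC50 from curves; mean of four assays ± SD.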

Row | Substance | IC50 [1] | IC50 [2] | IC50 [3] | IC50 [4] | IC50 [5] | IC50 [6] | IC50 [7] | IC50 [8] | IC50 [9] | IC50 [10] | IC50 [11] | IC50 [12]
1 | 2,6-bis(nonyloxy)-1,3,5,7-tetrathia-4-platinaspiro[3.3]heptane | > 76 µM | > 76 µM | > 76 µM | > 76 µM | 38 µM | 53 µM | 24 µM | > 76 µM | > 76 µM | > 76 µM | 30 µM | > 76 µM
2 | 2,6-bis(pentan-3-yloxy)-1,3,5,7-tetrathia-4-platinaspiro[3.3]heptane | 5 µM | 3 µM | 5 µM | 4 µM | 8 µM | 10 µM | 5 µM | 8 µM | 5 µM | 9 µM | 6 µM | 5 µM
3 | 2,6-bis(2-methylpropoxy)-1,3,5,7-tetrathia-4-platinaspiro[3.3]heptane | 10 µM | 9 µM | 47 µM | 30 µM | 19 µM | 37 µM | 27 µM | 32 µM | 15 µM | 21 µM | 23 µM | 61 µM
4 | CISPLATIN | 25 µM | 16 µM | 52 µM | 55 µM | 113 µM | 83 µM | 108 µM | 64 µM | 78 µM | 90 µM | 160 µM | 90 µM
5 | 2,6-bis(hexyloxy)-1,3,5,7-tetrathia-4-platinaspiro[3.3]heptane | 37 µM | 23 µM | > 91 µM | 64 µM | > 91 µM | > 91 µM | 44 µM | 102 µM | 37 µM | 70 µM | 47 µM | 130 µM
6 | 2,6-bis[(3,3-dimethylbutan-2-yl)oxy]-1,3,5,7-tetrathia-4-platinaspiro[3.3]heptane | 9 µM | 9 µM | 7 µM | 5 µM | 15 µM | 18 µM | 7 µM | 18 µM | 10 µM | 11 µM | 9 µM | 34 µM
7 | 2,6-bis(2,2-dimethylpropoxy)-1,3,5,7-tetrathia-4-platinaspiro[3.3]heptane | 27 µM | 25 µM | > 96 µM | > 96 µM | 59 µM | 75 µM | 62 µM | > 86 µM | 72 µM | 83 µM | > 86 µM | > 86 µM
8 | 2,6-dimethoxy-1,3,5,7-tetrathia-4-platinaspiro[3.3]heptane | 21 µM | 11 µM | 49 µM | 20 µM | 39 µM | 102 µM | 7 µM | 26 µM | 14 µM | 80 µM | 19 µM | 47 µM
9 | 2,6-bis({tricyclo[5.2.2.0^{2,6}]undecan-8-yloxy})-1,3,5,7-tetrathia-4-platinaspiro[3.3]heptane | 18 µM | 8 µM | > 77 µM | > 77 µM | > 38 µM | > 38 µM | 32 µM | > 38 µM | > 38 µM | > 38 µM | > 38 µM | > 38 µM
10 | 2,6-bis(cyclopropylmethoxy)-1,3,5,7-tetrathia-4-platinaspiro[3.3]heptane | 33 µM | 17 µM | 72 µM | 33 µM | > 102 µM | > 102 µM | 95 µM | 95 µM | 64 µM | 85 µM | 90 µM | 67 µM
11 | 2,6-bis(cyclohexyloxy)-1,3,5,7-tetrathia-4-platinaspiro[3.3]heptane | 8 µM | 3 µM | 9 µM | 6 µM | 6 µM | 12 µM | 5 µM | 9 µM | 3 µM | 8 µM | 9 µM | 12 µM
12 | 2,6-bis(2-methylbutoxy)-1,3,5,7-tetrathia-4-platinaspiro[3.3]heptane | 19 µM | 9 µM | 39 µM | 31 µM | 19 µM | 44 µM | 19 µM | 23 µM | 17 µM | 32 µM | 27 µM | 35 µM
13 | 2,6-bis(octyloxy)-1,3,5,7-tetrathia-4-platinaspiro[3.3]heptane | 56 µM | 23 µM | > 83 µM | > 83 µM | 30 µM | 83 µM | 31 µM | > 83 µM | 56 µM | > 83 µM | 31 µM | > 83 µM
14 | 2,6-bis(2,2-dimethyl-3-phenylpropoxy)-1,3,5,7-tetrathia-4-platinaspiro[3.3]heptane | 17 µM | 10 µM | > 50 µM | > 50 µM | > 50 µM | > 50 µM | > 50 µM | > 50 µM | > 50 µM | > 50 µM | > 50 µM | > 50 µM
15 | 2,6-bis(3-methylbutoxy)-1,3,5,7-tetrathia-4-platinaspiro[3.3]heptane | 21 µM | 6 µM | 19 µM | 35 µM | 23 µM | 71 µM | 23 µM | 24 µM | 20 µM | 35 µM | 40 µM | 21 µM
16 | 2,6-dibutoxy-1,3,5,7-tetrathia-4-platinaspiro[3.3]heptane | 19 µM | 7 µM | 32 µM | 16 µM | 24 µM | 39 µM | 7 µM | 33 µM | 10 µM | 22 µM | 25 µM | 90 µM
17 | 2,6-bis(cyclopentyloxy)-1,3,5,7-tetrathia-4-platinaspiro[3.3]heptane | 5 µM | 3 µM | 24 µM | 14 µM | 37 µM | 38 µM | 5 µM | 17 µM | 5 µM | 9 µM | 10 µM | 26 µM
18 | 2,6-bis(propan-2-yloxy)-1,3,5,7-tetrathia-4-platinaspiro[3.3]heptane | 10 µM | 6 µM | 10 µM | 6 µM | 10 µM | 30 µM | 3 µM | 14 µM | 6 µM | 12 µM | 7 µM | 33 µM
19 | 2,6-dipropoxy-1,3,5,7-tetrathia-4-platinaspiro[3.3]heptane | 21 µM | 7 µM | 38 µM | 12 µM | 37 µM | 49 µM | 4 µM | 45 µM | 10 µM | 21 µM | 9 µM | 50 µM
